According to ChEMBL document CHEMBL1135746, “Structure-activity relationships of the antimalarial agent artemisinin. 7. Direct modification of (+)-artemisinin and in vivo antimalarial screening of new, potential preclinical antimalarial candidates” (J Med Chem, 2002):
Converted amounts (≈) assume the structure as drawn. “And” between values parts separate entries of the source, which are not always exact repeats. Equal values may be shown once.

Legend:
Plasmodium berghei [1] = assay: Antimalarial activity in Plasmodium berghei infected mice (Mus musculus) at 8 mg/kg/day peroral dose; type: functional; settings: route oral
Summary of the method: (§1)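 CD-1 mice (16-18 g), quarantined 2 weeks, then infected with P. berghei (Thompson test). Treatment was given on days 3-5 postinfection. Subcutaneous dosing was a single injection; oral dosing was by gavage of a peanut-oil suspension. Groups of 5 mice were used. Survival was scored out of 5 and parasitemia was followed up to 60 days postinfection.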

Plasmodium berghei [2] = assay: Antimalarial activity in Plasmodium berghei infected mice (Mus musculus) after 128 mg/kg/day subcutaneous dose; type: functional; summary of the method: as §1
Plasmodium berghei [3] = assay: Antimalarial activity in Plasmodium berghei infected mice (Mus musculus) at 32 mg/kg/day subcutaneous dose; type: functional; summary of the method: as §1
Plasmodium berghei [4] = assay: Antimalarial activity in Plasmodium berghei infected mice (Mus musculus) at 8 mg/kg/day subcutaneous dose; type: functional; summary of the method: as §1
Plasmodium berghei [5] = assay: Antimalarial activity in Plasmodium berghei infected mice (Mus musculus) at 128 mg/kg/day peroral dose; type: functional; settings: route oral; summary of the method: as §1
Plasmodium berghei [6] = assay: Antimalarial activity in Plasmodium berghei infected mice (Mus musculus) at 32 mg/kg/day peroral dose; type: functional; settings: route oral; summary of the method: as §1
Plasmodium yoelii [7] = assay: Effective dose after oral administration against Plasmodium yoelii sspNS for 50%inhibition in presence of DMSO; type: functional
Plasmodium berghei [8] = assay: (§2) Effective dose ED90 against Plasmodium berghei N in mice (Mus musculus) malaria model after peroral administration; type: functional; settings: po
Plasmodium berghei [9] = assay: (§3) Effective dose ED90 against Plasmodium berghei N in mice (Mus musculus) malaria model after subcutaneous administration; type: functional; settings: Plasmodium berghei, sc; read-out: ED90
Plasmodium berghei [10] = assay: Effective dose ED50 against Plasmodium berghei N in mice (Mus musculus) malaria model after subcutaneous administration; type: functional
Plasmodium falciparum [11] = assay: Inhibitory activity against Plasmodium falciparum D6; type: functional, organism-based
Summary of the method: (§4)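 Parasitized human red blood cells were used in short-term microtitre cultures. Compounds were dissolved in DMSO and diluted 400-fold in culture medium with plasma, giving a starting concentration of at least 12 500 ng/mL. Activity was measured as inhibition of parasite uptake of a radiolabelled nucleic acid precursor.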

Plasmodium falciparum [12] = assay: Inhibitory activity against Plasmodium falciparum K1; type: functional, organism-based
Plasmodium falciparum [13] = assay: Inhibitory activity against Plasmodium falciparum W2; type: functional, organism-based; summary of the method: as §4
Plasmodium yoelii [14] = assay: Effective subcutaneous dose ED50 in SSV against Plasmodium yoelii sspNS; type: functional; settings: sc
Plasmodium yoelii [15] = assay: Effective subcutaneous dose ED90 in SSV against Plasmodium yoelii sspNS; type: functional; settings: sc
Plasmodium yoelii [16] = assay: Effective dose after oral administration against Plasmodium yoelii sspNS for 90%inhibition in presence of DMSO; type: functional
Plasmodium berghei [17] = assay: Effective dose ED50 against Plasmodium berghei N in mice (Mus musculus) malaria model after peroral administration; type: functional
Plasmodium yoelii [18] = assay: Effective oral dose ED50 in DMSO against Plasmodium yoelii sspNS; type: functional
Plasmodium yoelii [19] = assay: Effective dose ED50 against Plasmodium yoelii sspNS in presence of SSV; type: functional
Plasmodium yoelii [20] = assay: Effective oral dose ED90 in DMSO against Plasmodium yoelii sspNS; type: functional
Plasmodium yoelii [21] = assay: Effective oral dose ED90 in SSV against Plasmodium yoelii sspNS; type: functional
Plasmodium berghei [22] = assay: as §3; type: functional; settings: sc
Summary of the method: (§5)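 Peters' 4-day test: two batches of five male random-bred Swiss albino mice (18-22 g) were inoculated i.v. with 2 × 10⁶ P. berghei N-parasitized RBC. Drug was given once daily for four consecutive days. Compounds were dissolved in DMSO, then diluted in water for subcutaneous or oral dosing. Parasitemia was read the day after the last treatment.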

Plasmodium yoelii [23] = assay: Effective subcutaneous dose ED50 against Plasmodium yoelii sspNS; type: functional; settings: sc
Plasmodium yoelii [24] = assay: Effective subcutaneous dose ED90 against Plasmodium yoelii sspNS; type: functional; settings: Plasmodium yoelii, sc; read-out: ED90
Plasmodium berghei [25] = assay: Effective dose ED90 against Plasmodium berghei N in mice (Mus musculus) malaria model after subcutaneous dose; settings: sc
Plasmodium berghei [26] = assay: Effective dose ED90 against Plasmodium berghei N in mice (Mus musculus) malaria model after oral administration; type: functional; summary of the method: as §5
Plasmodium berghei [27] = assay: Effective dose […] against Plasmodium berghei N in a mice (Mus musculus) malaria model after oral dose; type: functional
Plasmodium falciparum [28] = assay: Inhibitory activity against Plasmodium falciparum NF54; type: functional, organism-based
Plasmodium berghei [29] = assay: Effective dose Plasmodium berghei N in mice (Mus musculus) malaria model after subcutaneous administration; type: functional; settings: sc; summary of the method: as §5
Plasmodium berghei [30] = assay: Effective dose ED50 against Plasmodium berghei N and Plasmodium species infected mice (Mus musculus) after peroral dose; type: functional; settings: po; summary of the method: as §5
Plasmodium berghei [31] = assay: as §2; type: functional; settings: po; summary of the method: as §5; remark: listed apart in the source
Plasmodium berghei [32] = assay: Effective dose against Plasmodium berghei N in mice (Mus musculus) malaria model after subcutaneous administration; type: functional; settings: sc; summary of the method: as §5
[33] = Plasmodium berghei, sc, read-out: ED50
[34] = Plasmodium berghei, po, read-out: ED50

**Q.** `C[C@@H]1CC[C@H]2[C@@H](CCCc3ccc(Cl)c(Cl)c3)CO[C@@H]3OC4(C)CC[C@@H]1[C@]32OO4` (single isomer, unassigned) was tested. Which Activity (Plasmodium berghei [1]) did it give?
**A.** 0

**Q.** What about the Activity (Plasmodium berghei [2]) of the same compound?
**A.** 5

**Q.** And the Activity (Plasmodium berghei [3])?
**A.** 5

**Q.** And the Activity (Plasmodium berghei [4])?
**A.** 0

**Q.** And the Activity (Plasmodium berghei [5])?
**A.** 5

**Q.** And the Activity (Plasmodium berghei [6])?
**A.** 5

**Q.** How did the Activity (Plasmodium berghei [1]) turn out when `C[C@@H]1CC[C@H]2[C@@H](CCCc3ccc(F)cc3)CO[C@@H]3OC4(C)CC[C@@H]1[C@]32OO4` (single isomer, unassigned) was run?
**A.** 1

**Q.** What about the Activity (Plasmodium berghei [2]) of the same compound?
**A.** 5

**Q.** What about the Activity (Plasmodium berghei [3]) of the same compound?
**A.** 5

**Q.** And the Activity (Plasmodium berghei [4])?
**A.** 0

**Q.** And the Activity (Plasmodium berghei [5])?
**A.** 5

**Q.** And the Activity (Plasmodium berghei [6])?
**A.** 5

**Q.** Which ED50 (Plasmodium yoelii [7]) does the source give for `C[C@@H]1CC[C@H]2[C@@H](CCCc3cc(F)cc(F)c3)CO[C@@H]3OC4(C)CC[C@@H]1[C@]32OO4` (single isomer, unassigned) here?
**A.** 2.3 mg/kg

**Q.** And the ED90 (Plasmodium berghei [8])?
**A.** 5.7 mg/kg

**Q.** What about the ED90 (Plasmodium berghei [9]) of the same compound?
**A.** 2 mg/kg

**Q.** And the ED50 (Plasmodium berghei [10]; [33])?
**A.** 1.3 mg/kg

**Q.** What about the IC50 (Plasmodium falciparum [11]) of the same compound?
**A.** 0.82 ng/mL (≈ 0.00201 µM)

**Q.** And the IC50 (Plasmodium falciparum [12])?
**A.** 3.2 ng/mL (≈ 0.00783 µM)

**Q.** And the IC50 (Plasmodium falciparum [13])?
**A.** 6.5 ng/mL (≈ 0.0159 µM)

**Q.** And the ED50 (Plasmodium yoelii [14])?
**A.** 2.2 mg/kg

**Q.** What about the ED90 (Plasmodium yoelii [15]) of the same compound?
**A.** 6.5 mg/kg

**Q.** And the ED90 (Plasmodium yoelii [16])?
**A.** 7.5 mg/kg

**Q.** Which ED50 (Plasmodium berghei [17]; [34]) does the source give for `C[C@@H]1CC[C@H]2[C@@H](CCCc3cc(C(F)(F)F)cc(C(F)(F)F)c3)CO[C@@H]3OC4(C)CC[C@@H]1[C@]32OO4` (single isomer, unassigned) here?
**A.** 2.6 mg/kg

**Q.** And the ED50 (Plasmodium yoelii [18])?
**A.** 1.5 mg/kg

**Q.** And the ED90 (Plasmodium berghei [8])?
**A.** 5 mg/kg

**Q.** What about the ED90 (Plasmodium berghei [9]) of the same compound?
**A.** 1.7 mg/kg

**Q.** And the ED50 (Plasmodium berghei [10]; [33])?
**A.** 0.9 mg/kg

**Q.** What about the IC50 (Plasmodium falciparum [11]) of the same compound?
**A.** 0.78 ng/mL (≈ 0.00153 µM)

**Q.** What about the IC50 (Plasmodium falciparum [12]) of the same compound?
**A.** 4.06 ng/mL (≈ 0.00798 µM)

**Q.** What about the IC50 (Plasmodium falciparum [13]) of the same compound?
**A.** 7.11 ng/mL (≈ 0.014 µM)

**Q.** And the ED50 (Plasmodium yoelii [19])?
**A.** 4.2 mg/kg

**Q.** And the ED90 (Plasmodium yoelii [20])?
**A.** 3.6 mg/kg

**Q.** And the ED90 (Plasmodium yoelii [21])?
**A.** 12 mg/kg

**Q.** With `C[C@@H]1CC[C@H]2[C@@H](C)C(=O)O[C@@H]3O[C@@]4(C)CC[C@@H]1[C@]32OO4` [ARTEMISININ] as the compound, how does the Activity (Plasmodium berghei [1]) read?
**A.** 0

**Q.** What about the Activity (Plasmodium berghei [2]) of the same compound?
**A.** 5

**Q.** And the Activity (Plasmodium berghei [3])?
**A.** 3

**Q.** What about the Activity (Plasmodium berghei [4]) of the same compound?
**A.** 0

**Q.** And the Activity (Plasmodium berghei [5])?
**A.** 0

**Q.** And the Activity (Plasmodium berghei [6])?
**A.** 0

**Q.** Which results are given for `CCN(CC)CCCC(C)Nc1ccnc2cc(Cl)ccc12` (stereo not given) [CHLOROQUINE]?
**A.** ED90 (Plasmodium berghei [9]): 3 mg/kg; ED90 (Plasmodium berghei [22]): 3.4 mg/kg; ED50 (Plasmodium berghei [10]; [33]): 1.5 mg/kg; ED50 (Plasmodium yoelii [23]): 1.6 mg/kg; ED90 (Plasmodium yoelii [24]): 28 mg/kg; ED90 (Plasmodium berghei [25]): 1.8 mg/kg

**Q.** With `OC(c1cc(C(F)(F)F)nc2c(C(F)(F)F)cccc12)C1CCCCN1` (stereo not given) [MEFLOQUINE] as the compound, how does the ED90 (Plasmodium berghei [26]) read?
**A.** 5.1 mg/kg

**Q.** What about the ED90 (Plasmodium berghei [9]) of the same compound?
**A.** 2.3 mg/kg

**Q.** What about the ED50 (Plasmodium berghei [10]; [33]) of the same compound?
**A.** 1.1 mg/kg

**Q.** What about the ED50 (Plasmodium berghei [27]) of the same compound?
**A.** 3.3 mg/kg

**Q.** And the ED50 (Plasmodium yoelii [23])?
**A.** 2.3 mg/kg

**Q.** What about the ED90 (Plasmodium yoelii [24]) of the same compound?
**A.** 6 mg/kg

**Q.** Which ED50 (Plasmodium berghei [17]; [34]) does the source give for `C=C[C@H]1CN2CC[C@H]1C[C@H]2[C@H](O)c1ccnc2ccc(OC)cc12` [QUININE] here?
**A.** 71 mg/kg

**Q.** And the ED90 (Plasmodium berghei [8])?
**A.** 118 mg/kg

**Q.** And the ED90 (Plasmodium berghei [9])?
**A.** 1050 mg/kg

**Q.** What about the ED50 (Plasmodium berghei [10]; [33]) of the same compound?
**A.** 83 mg/kg

**Q.** And the IC50 (Plasmodium falciparum [11])?
**A.** 160 ng/mL (≈ 0.492 µM)

**Q.** And the IC50 (Plasmodium falciparum [28])?
**A.** 9.08 ng/mL (≈ 0.028 µM)

**Q.** And the IC50 (Plasmodium falciparum [13])?
**A.** 150 ng/mL (≈ 0.462 µM)

**Q.** For `C[C@H]1[C@H](OC(=O)CCC(=O)[O-])O[C@@H]2O[C@@]3(C)CC[C@H]4[C@H](C)CC[C@@H]1[C@@]24OO3.[Na+]` [SODIUM ARESUNATE], which ED50 (Plasmodium berghei [17]) is on record?
**A.** 1.6 mg/kg

**Q.** What about the ED50 (Plasmodium berghei [17]; [34]) of the same compound?
**A.** 2.4 mg/kg

**Q.** What about the ED50 (Plasmodium berghei [29]) of the same compound?
**A.** > 10 mg/kg

**Q.** What about the ED90 (Plasmodium berghei [30]) of the same compound?
**A.** > 10 mg/kg

**Q.** And the ED90 (Plasmodium berghei [31])?
**A.** > 10 mg/kg

**Q.** What about the ED90 (Plasmodium berghei [32]) of the same compound?
**A.** > 10 mg/kg

**Q.** What about the ED50 (Plasmodium berghei [10]) of the same compound?
**A.** 0.8 mg/kg and 1.8 mg/kg
